Data taken from article PMC8592089 (SLAS discovery : advancing life sciences R & D, 2020).
Entries after “also recorded” stand apart in the source; their conditions may differ. Read-outs that look alike come from different tables or passages of the source.

T1: PABPN1 (Homo sapiens, UniProt Q86U42)
T1 sequence (Q86U42 1-306): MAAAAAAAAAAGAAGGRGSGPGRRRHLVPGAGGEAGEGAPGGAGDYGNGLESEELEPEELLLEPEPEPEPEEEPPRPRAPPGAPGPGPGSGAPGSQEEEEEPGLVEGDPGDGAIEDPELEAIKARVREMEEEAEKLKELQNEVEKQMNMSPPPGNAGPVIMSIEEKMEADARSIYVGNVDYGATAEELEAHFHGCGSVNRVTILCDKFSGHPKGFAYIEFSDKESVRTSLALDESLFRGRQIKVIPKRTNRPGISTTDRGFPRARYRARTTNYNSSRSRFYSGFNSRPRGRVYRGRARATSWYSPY

T2: PABPN1 (UniProt Q86U42 1-306)
T2 sequence: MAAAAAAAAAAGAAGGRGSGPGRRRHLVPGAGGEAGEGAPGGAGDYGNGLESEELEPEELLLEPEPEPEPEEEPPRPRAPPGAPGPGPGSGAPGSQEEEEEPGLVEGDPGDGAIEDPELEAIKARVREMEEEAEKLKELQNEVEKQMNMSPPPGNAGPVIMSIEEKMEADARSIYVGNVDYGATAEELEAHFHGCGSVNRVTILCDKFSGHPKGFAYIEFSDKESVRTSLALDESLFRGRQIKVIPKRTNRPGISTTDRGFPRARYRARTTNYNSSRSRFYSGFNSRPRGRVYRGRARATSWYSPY

T3: MSUT2 ZF (zinc finger domain) (UniProt Q6PJT7 595-719)
T3 sequence: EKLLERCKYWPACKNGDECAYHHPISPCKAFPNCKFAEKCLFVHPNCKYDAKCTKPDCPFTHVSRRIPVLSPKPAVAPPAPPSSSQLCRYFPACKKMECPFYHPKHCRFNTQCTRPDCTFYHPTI


Columns and labels:
[1] = target: T1, PABPN1; assay: AlphaScreen specificity counterscreen against PABPN1; type: binding; details: AlphaScreen IC50 MSUT2 compared with PABPN1, in words
How it was run: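 GST-tagged PABPN1 and MSUT2 zinc-finger construct were expressed in E. coli BL21(DE3) and purified on glutathione-sepharose. AlphaScreen was run in AlphaLISA universal buffer plus 100 mM NaCl with donor beads (10 μg/mL), 250 nM biotinylated poly(A) RNA and 250 nM GST-MSUT2. Compound was pin-added, incubated 30 min at RT in the dark, then acceptor beads were added for 60 min. IC50 was from a four-parameter fit, N=3.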

[2] = target: MSUT2; assay: Fluorescence polarization orthogonal assay, FAM-poly; type: binding
How it was run: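 GST-MSUT2 zinc finger (E. coli BL21(DE3), glutathione-purified) at 125 nM was mixed with 10 nM FAM-poly(A) RNA in PBS, and compound was added. Incubation was 20 min at room temperature, protected from light. Read at ex 485/20, em 528/20; buffer-only background was subtracted and polarization calculated as (F∥−F⊥)/(F∥+F⊥). A parallel run included DTT. N=3 without DTT, N=2 with DTT.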

[3] = test system: HEK-293 cells; assay: Cytotoxicity screen, CellTiter-Glo cell viability; type: cell-based, human; details: HEK cell model, in words
[4] = target: MSUT2; details: read-out: Kd of MSUT2 for poly(A); cited from earlier work
[5] = target: T2, PABPN1; assay: competition
[6] = target: T3, MSUT2 ZF (zinc finger domain); assay: competition
[7] = read-out: IC50 (FP = FP assay), without DTT, 125 nM MSUT2, 10 nM FAM-RNA
[8] = read-out: IC50 (FP+DTT = FP in the presence of reducing agent DTT), with DTT

Molecule	Specificity for MSUT2 versus PABPN1 [1]	IC50 [2, 7]	IC50 [2, 8]	Effect on cell viability (toxicity) [3]	further results
O=S(=O)(O)c1cc(N=C=S)ccc1C=Cc1ccc(N=C=S)cc1S(=O)(=O)O [DIDS, 4,4′-diisothiocyanostilbene-2,2′-sulfonic acid]	low specificity for MSUT2; also recorded: twofold reduction in potency against PABPN1	6.32 µM	6.02 µM	relatively nontoxic at all doses tested	–
poly(A)	–	–	–	–	Kd [4]: 0.06 ± 0.015 µM
O=c1c2ccccc2[se]n1-c1ccccc1 [ebselen]	–	–	–	–	Inhibitory effect in FP assay in the presence of DTT ([2]; with reducing agent DTT): abolished the inhibitory effect
AAAAAAAAAAAAAAA (ssRNA) [unlabeled poly(A) 15-mer]	–	–	–	–	IC50 [5]: 0.803 µM; IC50 [6]: 0.198 µM

Now from value to molecule, other results behind:

Specificity for MSUT2 versus PABPN1 [1]	IC50 [2, 7]	IC50 [2, 8]	Molecule	Effect on cell viability (toxicity) [3]	further results
low specificity for MSUT2	1.32 µM	1.56 µM	O=C1C(Cl)=C(Cl)C(=O)c2c(O)ccc(O)c21 [2,3-Dichloro-5,8-dihydroxynapthoquinone, 2,3-dichloro-5,8-dihydroxynapthoquinone]	–	–
nonspecifically inhibited MSUT2	7.11 µM	7.19 µM	O=C(O)C1=CC(=C(c2ccc(O)c(C(=O)O)c2)c2ccc(O)c(C(=O)O)c2)C=CC1=O [Aurin tricarboxylic acid, aurin tricarboxylic acid]	relatively high toxicity at high concentrations	–
